Test results reported in ChEMBL document CHEMBL3784976 (J Med Chem, 2016).
Active and inactive are the calls of the source. The calls are words filed in the database; no cut-off is given here.

Experiments:
Cavia porcellus = species on record: Cavia porcellus; test: Displacement of [3H]NBTI from adenosine transporter in guinea pig cerebral cortex assessed as remaining radioligand binding at 10 uM after 30 mins by scintillation counting method relative to control; type: tissue-based
[1] = Ratio of unbound plasma concentration in Harlan Sprague-Dawley rat model of AITC-induced flinching at 10 mg/kg, po to IC50 for rat TRPA1 expressed in tetracycline-inducible T-REx expression system transfected CHO cells by 45Ca2+ uptake assay; type: ADME, organism-based; conditions: in vivo
In short: (§1)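 Rats dosed orally at 1, 3, 10 or 30 mg/kg in 2% HPMC/1% Tween-80 vehicle. After 1 h, unbound plasma concentration measured (n = 8 per dose), intraplantar AITC (0.1%) given and flinching scored over the first minute. Unbound concentration divided by in vitro rat TRPA1 45Ca2+ IC50.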

[2] = target: 5-hydroxytryptamine receptor 1B (Rattus norvegicus) (UniProt P28564); test: Displacement of [125I]CYP from 5HT1B receptor in rat cerebral cortex assessed as remaining radioligand binding at 10 uM after 120 mins by scintillation counting method relative to control; type: tissue-based
[3] = target: T1, Transient receptor potential cation channel subfamily A member 1 (Rattus norvegicus, UniProt Q6RI86); test: Agonist activity at rat TRPA1 expressed in tetracycline-inducible T-REx expression system transfected CHO cells by 45Ca2+ uptake assay; type: cell-based
[4] = target: Transient receptor potential cation channel subfamily V member 1 (Rattus norvegicus) (UniProt O35433); test: Antagonist activity at rat TRPV1 assessed as inhibition of capsaicin-induced Ca2+ influx up to 10 uM preincubated for 2.5 mins followed by capsaicin addition measured for 1 min by luminescence assay
Plasma = test: Unbound plasma concentration in Harlan Sprague-Dawley rat model of AITC-induced flinching at 10 mg/kg, po at 1 hr; type: ADME, organism-based; conditions: in vivo
In short: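 Rats were given vehicle (2% HPMC/1% Tween-80) or compound orally at 1, 3, 10 or 30 mg/kg. After 1 h, 0.1% AITC was injected into one left ventral hind paw, and nocifensive flinching was recorded over the first minute. Unbound plasma concentration was measured at 1 h, n = 8 per dose. In vivo IC50/IC90 came from the exposure–response relationship across individual animals.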

[5] = Ratio of unbound plasma concentration in Harlan Sprague-Dawley rat model of AITC-induced flinching at 3 mg/kg, po to IC50 for rat TRPA1 expressed in tetracycline-inducible T-REx expression system transfected CHO cells by 45Ca2+ uptake assay; type: ADME, organism-based; conditions: in vivo; in short: as §1
[6] = Clearance in rat at 0.5 mg/kg, iv as single dose; type: ADME, organism-based; conditions: in vivo
[7] = Ratio of unbound plasma concentration in Harlan Sprague-Dawley rat model of AITC-induced flinching at 30 mg/kg, po to IC50 for rat TRPA1 expressed in tetracycline-inducible T-REx expression system transfected CHO cells by 45Ca2+ uptake assay; type: ADME, organism-based; conditions: in vivo; in short: as §1
[8] = target: Histamine H3 receptor (Homo sapiens) (UniProt Q9Y5N1); test: Displacement of [3H]Na-Me-histamine from human recombinant histamine H3 receptor expressed in CHO cells assessed as remaining radioligand binding at 10 uM after 60 mins by scintillation counting method relative to control; type: cell-based
Rattus norvegicus [9] = test: fCmax in rat at 30 mg/kg, po; type: ADME, organism-based; conditions: in vivo
In short: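 Rats dosed orally at 30 mg/kg, or 10 mg/kg for one analogue, in 1% Tween 80/2% HPMC/97% water with methanesulfonic acid, pH 2.2.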

Rattus norvegicus [10] = test: Binding affinity to TRPA1 in Harlan Sprague-Dawley rat model of AITC-induced flinching at 30 mg/kg, po in presence of AITC; type: functional, organism-based
Cytochrome P450 3A4 = Cytochrome P450 3A4 (Homo sapiens, UniProt P08684); test: Inhibition of CYP3A4 in human liver microsomes using midazolam as substrate by LC-MS/MS analysis in presence of NADPH; type: ADME
[11] = target: D(3) dopamine receptor (Homo sapiens) (UniProt P35462); test: Displacement of [3H]methyl-spiperone from human recombinant dopamine D3 receptor expressed in CHO cells assessed as remaining radioligand binding at 10 uM after 60 mins by scintillation counting method relative to control; type: cell-based
[12] = target: Substance-K receptor (Homo sapiens) (UniProt P21452); test: Displacement of [125I]NKA from human recombinant NK2 receptor expressed in CHO cells assessed as remaining radioligand binding at 10 uM after 60 mins by scintillation counting method relative to control; type: cell-based
[13] = target: D(1A) dopamine receptor (Homo sapiens) (UniProt P21728); test: Displacement of [3H]SCH-23390 from human recombinant dopamine D1 receptor expressed in CHO cells assessed as remaining radioligand binding at 10 uM after 60 mins by scintillation counting method relative to control; type: cell-based
[14] = target: Transient receptor potential cation channel subfamily M member 8 (Rattus norvegicus) (UniProt Q8R455); test: Antagonist activity at rat TRPM8 assessed as inhibition of icilin-induced Ca2+ influx up to 10 uM preincubated for 2.5 mins followed by icilin addition measured for 1 min by luminescence assay
Rattus norvegicus [15] = test: Unbound clearance in rat at 0.5 mg/kg, iv as single dose; type: ADME, organism-based; conditions: in vivo
In short: (§2)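 Single intravenous dose of 0.5 mg/kg given to rats, formulated in 100% DMSO.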

[16] = target: D(2) dopamine receptor (Homo sapiens) (UniProt P14416); test: Displacement of [3H]methyl-spiperone from human recombinant dopamine D2S receptor expressed in HEK293 cells assessed as remaining radioligand binding at 10 uM after 60 mins by scintillation counting method relative to control; type: cell-based
[17] = Half life in rat at 0.5 mg/kg, iv administered as single dose; type: ADME, organism-based; conditions: in vivo; in short: as §2
[18] = target: Cholecystokinin receptor type A (Homo sapiens) (UniProt P32238); test: Displacement of [125I]CCK-8s from human recombinant CCK1 receptor expressed in CHO cells assessed as remaining radioligand binding at 10 uM after 60 mins by scintillation counting method relative to control; type: cell-based
Rattus norvegicus [19] = species on record: Rattus norvegicus; test: Displacement of [3H]diltiazem from L-type calcium channel diltiazem binding site in rat cerebral cortex assessed as remaining radioligand binding at 10 uM after 120 mins by scintillation counting method relative to control; type: tissue-based
[20] = target: 5-hydroxytryptamine receptor 2A (Homo sapiens) (UniProt P28223); test: Displacement of [3H]ketanserin from human recombinant 5HT2A receptor expressed in HEK293 cells assessed as remaining radioligand binding at 10 uM after 60 mins by scintillation counting method relative to control; type: cell-based
[21] = target: 5-hydroxytryptamine receptor 2B (Homo sapiens) (UniProt P41595); test: Displacement of [3H]mesulergine from human recombinant 5HT2B receptor expressed in CHO cells assessed as remaining radioligand binding at 10 uM after 60 mins by scintillation counting method relative to control; type: cell-based
[22] = target: Transient receptor potential cation channel subfamily V member 1 (Homo sapiens, UniProt Q8NER1); test: Antagonist activity at human TRPV1 expressed in CHO cells assessed as inhibition of capsaicin-induced Ca2+ influx up to 10 uM preincubated for 2.5 mins followed by capsaicin addition measured for 1 min by luminescence assay; type: cell-based
[23] = target: T1, Transient receptor potential cation channel subfamily A member 1; test: Antagonist activity at rat TRPA1 expressed in tetracycline-inducible T-REx expression system transfected CHO cells assessed as inhibition of AITC-induced 45Ca2+ uptake preincubated for 1 min followed by AITC addition measured after 12 mins; type: cell-based

T1 sequence (Q6RI86 whole entry): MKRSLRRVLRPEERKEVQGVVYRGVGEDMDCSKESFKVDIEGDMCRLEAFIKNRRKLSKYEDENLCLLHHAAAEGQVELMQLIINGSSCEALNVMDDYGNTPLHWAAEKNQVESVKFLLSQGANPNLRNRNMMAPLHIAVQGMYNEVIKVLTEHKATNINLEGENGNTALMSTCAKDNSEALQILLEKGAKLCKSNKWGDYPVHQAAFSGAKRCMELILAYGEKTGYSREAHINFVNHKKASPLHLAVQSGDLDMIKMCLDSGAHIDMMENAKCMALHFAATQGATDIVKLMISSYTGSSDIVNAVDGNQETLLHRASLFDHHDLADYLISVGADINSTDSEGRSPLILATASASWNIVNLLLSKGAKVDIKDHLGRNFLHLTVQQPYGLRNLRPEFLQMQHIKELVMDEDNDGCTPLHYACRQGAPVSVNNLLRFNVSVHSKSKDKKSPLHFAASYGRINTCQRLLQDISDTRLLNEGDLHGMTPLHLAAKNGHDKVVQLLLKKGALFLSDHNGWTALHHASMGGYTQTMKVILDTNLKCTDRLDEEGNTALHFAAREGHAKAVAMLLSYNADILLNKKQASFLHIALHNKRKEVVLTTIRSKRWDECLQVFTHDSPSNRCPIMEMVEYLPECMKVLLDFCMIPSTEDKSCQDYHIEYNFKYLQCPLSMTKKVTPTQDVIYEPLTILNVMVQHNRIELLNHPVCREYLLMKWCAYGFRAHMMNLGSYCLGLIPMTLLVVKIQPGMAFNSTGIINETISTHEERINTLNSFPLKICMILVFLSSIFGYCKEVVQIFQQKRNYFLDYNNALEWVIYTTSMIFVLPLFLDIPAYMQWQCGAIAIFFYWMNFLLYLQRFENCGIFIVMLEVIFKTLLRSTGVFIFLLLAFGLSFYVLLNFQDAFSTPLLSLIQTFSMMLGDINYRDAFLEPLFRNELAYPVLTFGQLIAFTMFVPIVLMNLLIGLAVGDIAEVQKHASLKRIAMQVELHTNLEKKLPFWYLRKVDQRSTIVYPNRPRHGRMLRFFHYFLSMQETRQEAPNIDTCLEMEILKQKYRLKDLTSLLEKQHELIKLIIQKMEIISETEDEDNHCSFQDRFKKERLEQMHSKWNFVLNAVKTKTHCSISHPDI
Chain of Cytochrome P450 3A4 (P08684 whole entry): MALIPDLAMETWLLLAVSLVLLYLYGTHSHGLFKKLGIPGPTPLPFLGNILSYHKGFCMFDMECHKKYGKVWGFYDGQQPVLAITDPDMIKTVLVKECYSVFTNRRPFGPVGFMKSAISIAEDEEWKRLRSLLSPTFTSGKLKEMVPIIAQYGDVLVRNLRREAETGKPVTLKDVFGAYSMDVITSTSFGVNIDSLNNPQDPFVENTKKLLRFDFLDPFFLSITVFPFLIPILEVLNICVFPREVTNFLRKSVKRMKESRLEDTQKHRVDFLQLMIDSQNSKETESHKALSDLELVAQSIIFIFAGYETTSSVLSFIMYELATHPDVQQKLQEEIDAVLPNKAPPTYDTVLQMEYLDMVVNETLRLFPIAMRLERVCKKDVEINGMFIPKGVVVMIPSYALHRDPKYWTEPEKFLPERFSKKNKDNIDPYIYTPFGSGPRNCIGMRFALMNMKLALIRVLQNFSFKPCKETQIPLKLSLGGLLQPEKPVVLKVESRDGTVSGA
Chain of Transient receptor potential cation channel subfamily V member 1 (Q8NER1 whole entry): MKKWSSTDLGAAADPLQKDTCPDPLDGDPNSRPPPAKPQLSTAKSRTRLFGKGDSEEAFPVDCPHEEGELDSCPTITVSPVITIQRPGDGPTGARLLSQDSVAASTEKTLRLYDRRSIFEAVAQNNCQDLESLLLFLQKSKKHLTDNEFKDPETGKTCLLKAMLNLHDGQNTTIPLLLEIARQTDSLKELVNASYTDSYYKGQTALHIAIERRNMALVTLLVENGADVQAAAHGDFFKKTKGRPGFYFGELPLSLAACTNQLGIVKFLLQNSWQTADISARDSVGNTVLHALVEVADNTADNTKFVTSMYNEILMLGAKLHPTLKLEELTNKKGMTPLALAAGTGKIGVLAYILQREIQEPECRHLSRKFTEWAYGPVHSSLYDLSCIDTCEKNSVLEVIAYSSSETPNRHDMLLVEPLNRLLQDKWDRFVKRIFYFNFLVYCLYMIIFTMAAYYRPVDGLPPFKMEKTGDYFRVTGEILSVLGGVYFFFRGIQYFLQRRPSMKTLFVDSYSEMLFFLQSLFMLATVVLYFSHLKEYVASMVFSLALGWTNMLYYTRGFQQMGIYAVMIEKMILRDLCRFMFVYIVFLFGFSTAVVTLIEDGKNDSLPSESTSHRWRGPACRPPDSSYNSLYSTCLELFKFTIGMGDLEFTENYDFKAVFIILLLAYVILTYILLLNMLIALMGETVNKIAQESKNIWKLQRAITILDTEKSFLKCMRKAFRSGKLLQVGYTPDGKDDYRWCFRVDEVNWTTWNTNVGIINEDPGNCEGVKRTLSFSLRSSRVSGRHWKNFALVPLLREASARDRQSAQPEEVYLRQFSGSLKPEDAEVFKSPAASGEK
Chain of 5-hydroxytryptamine receptor 2B (Homo sapiens) (P41595 whole entry): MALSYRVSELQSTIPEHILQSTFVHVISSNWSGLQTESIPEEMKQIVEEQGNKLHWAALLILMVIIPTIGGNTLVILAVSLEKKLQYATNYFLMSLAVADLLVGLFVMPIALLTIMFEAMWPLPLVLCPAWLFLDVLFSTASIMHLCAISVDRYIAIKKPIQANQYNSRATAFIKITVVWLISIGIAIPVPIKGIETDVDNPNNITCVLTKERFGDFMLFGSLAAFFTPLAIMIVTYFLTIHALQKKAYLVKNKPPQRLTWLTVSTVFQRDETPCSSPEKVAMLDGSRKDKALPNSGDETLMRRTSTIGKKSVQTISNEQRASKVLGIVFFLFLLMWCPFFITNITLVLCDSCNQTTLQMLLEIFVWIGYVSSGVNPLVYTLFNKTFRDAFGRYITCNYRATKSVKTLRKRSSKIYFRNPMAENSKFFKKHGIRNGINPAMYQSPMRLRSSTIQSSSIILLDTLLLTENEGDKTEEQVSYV
Chain of 5-hydroxytryptamine receptor 2A (Homo sapiens) (P28223 whole entry): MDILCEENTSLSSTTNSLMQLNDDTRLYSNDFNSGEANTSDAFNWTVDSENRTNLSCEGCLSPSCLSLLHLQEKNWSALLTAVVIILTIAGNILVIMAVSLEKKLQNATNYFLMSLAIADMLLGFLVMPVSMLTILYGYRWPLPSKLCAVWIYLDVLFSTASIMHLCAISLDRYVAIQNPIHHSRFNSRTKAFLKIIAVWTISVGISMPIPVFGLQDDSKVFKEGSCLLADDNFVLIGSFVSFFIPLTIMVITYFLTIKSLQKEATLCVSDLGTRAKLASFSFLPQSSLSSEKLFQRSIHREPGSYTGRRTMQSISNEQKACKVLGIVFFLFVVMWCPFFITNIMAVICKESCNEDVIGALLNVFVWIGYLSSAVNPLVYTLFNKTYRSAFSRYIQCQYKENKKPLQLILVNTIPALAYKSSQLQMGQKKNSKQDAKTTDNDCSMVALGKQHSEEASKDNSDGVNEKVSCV
Chain of D(3) dopamine receptor (Homo sapiens) (P35462 whole entry): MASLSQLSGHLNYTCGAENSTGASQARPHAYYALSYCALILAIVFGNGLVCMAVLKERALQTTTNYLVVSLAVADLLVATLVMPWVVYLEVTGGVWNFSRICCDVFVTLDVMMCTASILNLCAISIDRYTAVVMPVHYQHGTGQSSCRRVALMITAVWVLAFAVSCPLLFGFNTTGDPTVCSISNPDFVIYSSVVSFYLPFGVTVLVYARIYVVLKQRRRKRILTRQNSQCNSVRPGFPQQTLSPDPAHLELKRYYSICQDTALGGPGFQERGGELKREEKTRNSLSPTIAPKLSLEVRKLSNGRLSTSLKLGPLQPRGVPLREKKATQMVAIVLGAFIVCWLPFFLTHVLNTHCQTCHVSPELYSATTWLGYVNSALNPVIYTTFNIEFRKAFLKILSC
Chain of D(2) dopamine receptor (Homo sapiens) (P14416 whole entry): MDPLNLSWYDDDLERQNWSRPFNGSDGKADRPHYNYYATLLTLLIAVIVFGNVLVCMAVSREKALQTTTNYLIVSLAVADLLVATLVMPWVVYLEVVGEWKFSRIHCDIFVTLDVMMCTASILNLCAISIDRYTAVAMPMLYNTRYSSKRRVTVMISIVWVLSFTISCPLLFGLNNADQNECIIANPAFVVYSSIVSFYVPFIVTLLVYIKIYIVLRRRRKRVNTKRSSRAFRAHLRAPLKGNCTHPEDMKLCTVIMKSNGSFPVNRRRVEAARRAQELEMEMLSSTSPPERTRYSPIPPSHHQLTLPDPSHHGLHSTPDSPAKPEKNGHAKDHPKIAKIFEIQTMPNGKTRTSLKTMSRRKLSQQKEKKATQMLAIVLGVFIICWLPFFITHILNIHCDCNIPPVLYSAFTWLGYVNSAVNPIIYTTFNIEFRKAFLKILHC
Chain of Substance-K receptor (Homo sapiens) (P21452 whole entry): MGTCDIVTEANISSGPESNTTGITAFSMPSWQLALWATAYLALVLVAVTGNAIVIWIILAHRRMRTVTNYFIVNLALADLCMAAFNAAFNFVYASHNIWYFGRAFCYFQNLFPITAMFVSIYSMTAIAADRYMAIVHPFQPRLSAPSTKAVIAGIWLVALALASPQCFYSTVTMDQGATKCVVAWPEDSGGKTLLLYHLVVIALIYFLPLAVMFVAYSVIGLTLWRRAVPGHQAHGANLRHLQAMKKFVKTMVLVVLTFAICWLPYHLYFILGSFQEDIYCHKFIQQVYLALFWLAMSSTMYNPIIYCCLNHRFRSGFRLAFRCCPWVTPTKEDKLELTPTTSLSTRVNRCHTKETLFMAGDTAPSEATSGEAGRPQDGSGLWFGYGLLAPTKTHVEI

- Activity (Cavia porcellus): > 77%
- Ratio [1]: 8.2
- Activity [2]: > 77%
- EC50 [3]: > 40 µM
- inhibition [4]: inactive
- Cp(f) (Plasma): 580 nM
- Ratio [5]: 2.7
- clearance [6]: 41.7 mL/min/kg
- Ratio [7]: 30.3
- Activity [8]: > 77%
- fCmax (Rattus norvegicus [9]): 2.2 µM
- IC50 (Cytochrome P450 3A4): > 27 µM
- Activity [11]: > 77%
- Activity [12]: > 77%
- Activity [13]: > 77%
- inhibition [14]: inactive
- CL free (Rattus norvegicus [15]): 150 mL/min/kg
- Activity [16]: > 77%
- half-life [17]: 36 min
- Activity [18]: > 77%
- Activity (Rattus norvegicus [19]): > 77%
- Activity [20]: > 77%
- Activity [21]: > 77%
- inhibition [22]: inactive
- IC50 [23]: 0.071 µM
Compound: Cn1cnc2ncn(Cc3nc(CCc4ccc(Cl)cc4)no3)c(=O)c21
- Activity (Rattus norvegicus [10]): Active
